# Key:
# [1] = Retardation factor of the compound using CHCl3-MeOH at ratio of 1:1 as solvent system by thin layer chromatography; format: physicochemical
# Mus musculus = experiment: Toxicity in mouse xenografted with mouse L1210 cells assessed as body weight loss at 80 to 160 mg/kg, ip administered q3d on days 1,4 and 7; format: organism-based; design: dose 80-160 mg/kg, route intraperitoneal; conditions: in vivo
# In short: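 Mice were implanted ip with 10^5 L1210 cells and dosed ip on days 1, 4 and 7 after implantation. Soluble compounds were dissolved in freshly prepared 0.005 M sodium phosphate, pH 7.4; an insoluble one was suspended in 10% Tween 80. Groups had five mice, with 15 untreated controls, and body weight loss was scored as toxicity.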
# [2] = Retardation factor of the compound using C6H6-MeOH-AcOH at ratio of 9:3:1 as solvent system by thin layer chromatography; format: physicochemical
# [3] = Retardation factor of the compound using C6H6-MeOH-AcOH at ratio of 9:6:1 as solvent system by thin layer chromatography; format: physicochemical
# [4] = Retardation factor of the compound using CHCl3-MeOH at ratio of 3:1 as solvent system by thin layer chromatography; format: physicochemical
# L1210 [5] = experiment: Antitumor activity against mouse L1210 cells xenografted in mouse assessed as increase in median host lifespan at 160 mg/kg, ip administered q3d on days 1, 4 and 7; format: functional; conditions: route intraperitoneal
# In short: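 Mice implanted ip with 10^5 L1210 leukemia cells. Drug was dissolved in 0.005 M sodium phosphate buffer, pH 7.4, freshly prepared before use, and injected ip on days 1, 4 and 7 after implantation. The dose range tested was 20–160 mg/kg. Five mice per group, 15 controls. Read-out is the percent increase in median life span versus untreated mice.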
# [6] = Retardation factor of the compound using C6H6-MeOH-AcOH at ratio of 45:30:1 as solvent system by thin layer chromatography; format: physicochemical
# [7] = Retardation factor of the compound using CHCl3-MeOH at ratio of 6:1 as solvent system by thin layer chromatography; format: physicochemical
# CCRF-CEM = experiment: Growth inhibition of human CCRF-CEM cells; format: functional; conditions: read-out: ID50 (the source's name)
# In short: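 Human lymphoblastic leukaemia CCRF-CEM cells were grown in culture with the compound, and the concentration giving 50% growth inhibition (ID50) was reported in µg/mL.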
# L1210 [8] = experiment: Anticancer activity against mouse L1210 cells xenografted in mouse assessed as increase in median host survival at 120 mg/kg, ip administered q3d on days 1, 4, 7; format: functional; conditions: route intraperitoneal
# L1210 [9] = experiment: Antitumor activity against mouse L1210 cells xenografted in mouse assessed as increase in median host lifespan at 15 mg/kg, ip administered q3d on days 1, 4 and 7; format: functional; conditions: route intraperitoneal
# In short: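 L1210 murine leukemia, 10^5 cells implanted ip; drug given ip on days 1, 4 and 7 after implantation, as disodium salt in aqueous solution. Five mice per treated group, 15 untreated controls. Read-out is the percent increase in median survival time over untreated mice.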
smiles,measurement,setting,value
CCOC(=O)CC[C@H](NC(=O)CC[C@H](NC(=O)c1ccc(N(C)Cc2cnc3nc(N)nc(N)c3n2)cc1)C(=O)O)C(=O)OCC [listing 1 of 2 here],Rf,[1],0.23
same,Activity,Mus musculus,Toxic
same,Rf,[2],0.2
same,Rf,[3],0.35
same,Rf,[4],0.02
same,Activity,L1210 [5],40%
same,Rf,[6],0.44
same,Rf,[7],0.01
same,IC50,CCRF-CEM,0.88 µg/mL
CCOC(=O)CC[C@H](NC(=O)[C@H](CCC(=O)O)NC(=O)c1ccc(N(C)Cc2cnc3nc(N)nc(N)c3n2)cc1)C(=O)OCC,Rf,[1],0.28
same,Activity,Mus musculus,Toxic
same,Rf,[2],0.31
same,Rf,[3],0.46
same,Rf,[4],0.1
same,Activity,L1210 [5],10%
same,Rf,[6],0.58
same,Rf,[7],0.04
same,IC50,CCRF-CEM,> 10 µg/mL
CCOC(=O)CC[C@H](NC(=O)CC[C@H](NC(=O)c1ccc(N(C)Cc2cnc3nc(N)nc(N)c3n2)cc1)C(=O)N[C@@H](CCC(=O)OCC)C(=O)OCC)C(=O)OCC,Rf,[1],0.82
same,Rf,[4],0.78
same,Rf,[7],0.46
same,IC50,CCRF-CEM,3.8 µg/mL
CCOC(=O)CC[C@H](NC(=O)CC[C@@H](NC(=O)c1ccc(N(C)Cc2cnc3nc(N)nc(N)c3n2)cc1)C(=O)N[C@@H](CCC(=O)OCC)C(=O)OCC)C(=O)OCC,Rf,[1],0.82
same,Rf,[4],0.77
same,Rf,[7],0.43
same,IC50,CCRF-CEM,9 µg/mL
CCOC(=O)CC[C@H](NC(=O)CC[C@H](NC(=O)c1ccc(N(C)Cc2cnc3nc(N)nc(N)c3n2)cc1)C(=O)OCC)C(=O)OCC,Rf,[1],0.79
same,Rf,[4],0.76
same,Rf,[7],0.44
same,IC50,CCRF-CEM,1.8 µg/mL
CCOC(=O)CC[C@H](NC(=O)c1ccc(N(C)Cc2cnc3nc(N)nc(N)c3n2)cc1)C(=O)N[C@@H](CCC(=O)OCC)C(=O)OCC,Rf,[1],0.79
same,Rf,[4],0.73
same,Rf,[7],0.4
same,IC50,CCRF-CEM,0.85 µg/mL
CCOC(=O)CC[C@H](NC(=O)CC[C@H](NC(=O)c1ccc(N(C)Cc2cnc3nc(N)nc(N)c3n2)cc1)C(=O)O)C(=O)OCC [listing 2 of 2 here],survival at 120 mg/kg,L1210 [8],77%
CCOC(=O)CCC(NC(=O)CCC(NC(=O)c1ccc(N(C)Cc2cnc3nc(N)nc(N)c3n2)cc1)C(=O)NC(CCC(=O)OCC)C(=O)OCC)C(=O)OCC (mixture of isomers),Rf,[1],0.82
same,Rf,[2],0.47
same,Rf,[3],0.68
same,Rf,[4],0.77
same,Rf,[6],0.82
same,Rf,[7],0.4
CN(Cc1cnc2nc(N)nc(N)c2n1)c1ccc(C(=O)N[C@@H](CCC(=O)[O-])C(=O)[O-])cc1.[Na+].[Na+] [METHOTREXATE SODIUM],Activity,L1210 [9],60%
CN(Cc1cnc2nc(N)nc(N)c2n1)c1ccc(C(=O)N[C@@H](CCC(=O)O)C(=O)O)cc1 [METHOTREXATE],IC50,CCRF-CEM,0.003 µg/mL

# — ChEMBL document CHEMBL3244255, “Methotrexate analogues. 10. Direct coupling of methotrexate and diethyl L-glutamate in the presence of peptide bond-forming reagents” (J Med Chem, 1978)
